CAL PDZ FP-1 – CAL PDZ peptide-binding inhibitors, primary screen, biochemical, fluorescence polarization, Cer-tagged CAL PDZ, HTS; Golgi-associated PDZ and coiled-coil motif-containing protein (Homo sapiens), Q9HD26; purified CAL PDZ, TMR-peptide fluorescence polarization, 1 h; inhibition, % at 20 µM; hit rate 0.02% among 330,000;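 active means highest replicate inhibition of at least 40%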;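 further: plate controls were DMSO neutral control wells for no effect and unlabeled competitor peptide control wells for full effect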
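material = purified tagged CAL PDZ domain construct (CerCALP) | buffer or medium = sodium phosphate/NaCl buffer pH 7.4 with TCEP, IgG, Thesit | reagent = TMR-labelled reporter peptide T*-PRC34 bound in PDZ groove | incubation = 1 h room-temperature incubation prior to read | measured by = fluorescence polarization (mP) | evaluation = percent inhibition from loss of millipolarization | control set = unlabelled peptide and DMSO controls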
Dyrk1A ADPGlo – rat Dyrk1A kinase inhibitors, primary screen, biochemical, single point, plate reader; Dual specificity tyrosine-phosphorylation-regulated kinase 1A (Rattus norvegicus), Q63470; ADP-Glo luminescence, NFATc1 peptide; inhibition, % at 12.5 µM; hit rate 0.43% among 310,000; in the data active means inhibition above about 50%;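 further: plate controls were vehicle with enzyme for no effect and no enzyme for full effect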
CAL PDZ FP-2 – untagged CAL PDZ binding inhibitors, primary screen, biochemical, fluorescence polarization, HTS; Golgi-associated PDZ and coiled-coil motif-containing protein (Homo sapiens), Q9HD26; purified CAL PDZ, TMR-peptide fluorescence polarization, 1 h; inhibition, % at 24.9 µM; hit rate 0.92% among 300,000;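 active means mean inhibition of at least 30% with at least half of replicates also reaching 30%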;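 further: 0% = DMSO neutral control and 100% = excess unlabeled competitor peptide PRC23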
ALR H2O2 inh – inhibitors of human ALR sulfhydryl oxidase, primary screen, biochemical, H2O2 detection, HRP-luminol luminescence, single point. FAD-linked sulfhydryl oxidase ALR (Homo sapiens), P55789. purified ALR, DTT oxidation. inhibition, % (test concentration not listed). hit rate 3.8% among 290,000. AID 485317, 2010;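 active means mean replicate inhibition above about 79%, with every replicate also reaching it, limit read from the data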
Target sequence (P55789 whole entry, looked up): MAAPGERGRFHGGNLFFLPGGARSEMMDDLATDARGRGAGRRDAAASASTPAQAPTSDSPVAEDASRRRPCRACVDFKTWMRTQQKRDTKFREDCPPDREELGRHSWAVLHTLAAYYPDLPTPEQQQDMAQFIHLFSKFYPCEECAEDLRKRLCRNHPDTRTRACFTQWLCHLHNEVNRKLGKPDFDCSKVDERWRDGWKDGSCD
Rtt109 HAT inh – inhibitors of C. albicans Rtt109/Vps75 HAT, primary screen, biochemical, ThioGlo CoA-SH fluorescence, plate reader. purified Rtt109/Vps75, 4 h. inhibition, % at 34.9 µM. hit rate 0.16% among 330,000;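 active means inhibition of at least 50% in every replicate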
Target sequence (Q5AAJ8 whole entry, looked up): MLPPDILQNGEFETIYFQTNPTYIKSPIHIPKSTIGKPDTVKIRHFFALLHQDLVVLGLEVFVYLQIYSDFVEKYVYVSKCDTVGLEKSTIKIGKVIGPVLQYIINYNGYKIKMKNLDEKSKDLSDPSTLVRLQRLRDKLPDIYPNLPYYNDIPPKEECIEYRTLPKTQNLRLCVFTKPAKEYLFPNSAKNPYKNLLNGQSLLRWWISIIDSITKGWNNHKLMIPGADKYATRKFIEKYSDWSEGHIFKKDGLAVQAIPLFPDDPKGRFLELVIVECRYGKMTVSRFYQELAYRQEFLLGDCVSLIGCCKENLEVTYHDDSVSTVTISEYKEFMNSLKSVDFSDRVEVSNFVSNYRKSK
Active calls of the source: *; ! = a repeat was not active. An excerpt weighted towards active compounds, which were near 4.3% of everything screened.

What do the screens show for `COc1ccc2nc(NNC(=O)C3COc4ccccc4O3)sc2c1` (stereo not drawn)?
CAL PDZ FP-1: -0.8; Dyrk1A ADPGlo: 13.5; ALR H2O2 inh: 98.7*; Rtt109 HAT inh: 6.1

What do the screens show for `COc1ccc(N2CCN(c3cc(C)c4ccccc4n3)CC2)cc1`?
CAL PDZ FP-1: -0.6; Dyrk1A ADPGlo: 6.2; CAL PDZ FP-2: 4.9; ALR H2O2 inh: -2.8; Rtt109 HAT inh: 17.6

Results for COc1ccc(-c2nnnn2-c2ccc(F)cc2F)cc1 ?
CAL PDZ FP-1: -0.6; Dyrk1A ADPGlo: -3.0; CAL PDZ FP-2: 7.5; ALR H2O2 inh: -2.8; Rtt109 HAT inh: -3.6

How did CCn1c(SCC(=O)Nc2ccc3c(c2)c2ccccc2n3CC)nnc1-c1ccco1 do in these assays?
CAL PDZ FP-1: -0.9; CAL PDZ FP-2: -1.1; ALR H2O2 inh: 5.1; Rtt109 HAT inh: 66.2*

Results for COc1ccc(/C=C/CN2CCC(n3nccc3NC(=O)C3CCCC3)CC2)cc1 ?
CAL PDZ FP-1: 0.1; Dyrk1A ADPGlo: -1.2; CAL PDZ FP-2: 2.2; ALR H2O2 inh: -2.4; Rtt109 HAT inh: 3.4

What do the screens show for `COc1cc(/C=C2/C(=O)N(c3ccc(Br)cc3)N=C2C)cc([N+](=O)[O-])c1O`?
ALR H2O2 inh: -9.1

How did CN1CCN(CCCN2c3ccccc3Sc3ccc(Cl)cc32)CC1 do in these assays?
CAL PDZ FP-1: 1.1; Dyrk1A ADPGlo: 2.5; CAL PDZ FP-2: -2.8; ALR H2O2 inh: 99.1*; Rtt109 HAT inh: 53.5*!

How did COc1cccc(NC(=O)c2ccc3nsnc3c2)c1 do in these assays?
CAL PDZ FP-1: -1.9; Dyrk1A ADPGlo: 1.4; CAL PDZ FP-2: 49.0*; ALR H2O2 inh: -4.2; Rtt109 HAT inh: 2.1

What do the screens show for `CCN(CC)C(=O)CN1C(=O)/C(=C/c2ccccc2)SC1=S`?
CAL PDZ FP-1: 0.6; Dyrk1A ADPGlo: -8.4; CAL PDZ FP-2: 43.7*; ALR H2O2 inh: -5.6; Rtt109 HAT inh: -2.2

What do the screens show for `CS(=O)(=O)N1CCc2cc(-c3csc(NCC4CCCO4)n3)ccc21` (stereo not drawn)?
CAL PDZ FP-1: -0.7; Dyrk1A ADPGlo: 2.0; CAL PDZ FP-2: 0.1; ALR H2O2 inh: 3.3; Rtt109 HAT inh: -6.1

How did CC1(C)CN(c2ccccc2)N(C(=O)c2ccc(F)cc2)C1=O do in these assays?
CAL PDZ FP-1: 0.8; Dyrk1A ADPGlo: -3.6; ALR H2O2 inh: 100.1*; Rtt109 HAT inh: -2.6

Results for O=C(NC(=S)Nc1ccc(Cc2ccncc2)cc1)c1ccc(F)cc1 ?
CAL PDZ FP-1: 0.6; Dyrk1A ADPGlo: 0.1; Rtt109 HAT inh: 18.9

What do the screens show for `O=C(CCCc1ccccc1)Nc1ccccc1[N+](=O)[O-]`?
CAL PDZ FP-1: -1.5; Dyrk1A ADPGlo: -4.1; CAL PDZ FP-2: 17.6; ALR H2O2 inh: -6.4; Rtt109 HAT inh: -15.4

Results for Cc1ccc(NC(=O)COc2cccc(-n3cnnn3)c2)cc1S(=O)(=O)N1CCOCC1 ?
CAL PDZ FP-1: -1.5; Dyrk1A ADPGlo: 0.1; CAL PDZ FP-2: -5.2; Rtt109 HAT inh: 0.9

How did CCN(CC)CCn1c2c(c(SCC(=O)Nc3ccc(C)c(F)c3)nc1=O)CCC2 do in these assays?
CAL PDZ FP-1: -2.3; Dyrk1A ADPGlo: 0.3; CAL PDZ FP-2: 0.6; ALR H2O2 inh: -403.9; Rtt109 HAT inh: -2.6

What do the screens show for `CCOC(=O)c1ccc(N2C(=O)CC(Sc3nnc(C)s3)C2=O)cc1` (stereo not drawn)?
CAL PDZ FP-1: -0.7; Dyrk1A ADPGlo: -1.2; CAL PDZ FP-2: -3.5; ALR H2O2 inh: 91.2*; Rtt109 HAT inh: 7.1

Results for Cc1c(Cl)cccc1NC(CC(=O)c1ccccc1)C(=O)O (stereo not drawn) ?
CAL PDZ FP-1: -1.1; Dyrk1A ADPGlo: -0.3; CAL PDZ FP-2: -4.5; ALR H2O2 inh: 58.8; Rtt109 HAT inh: 70.0*

What do the screens show for `Cc1cccc(Nc2c(-c3ccc(N4CCOCC4)cc3)nc3ncccn23)c1`?
CAL PDZ FP-1: -0.9; Dyrk1A ADPGlo: 0.2; ALR H2O2 inh: 94.8*; Rtt109 HAT inh: -7.7

How did N#Cc1c(/N=C/c2ccc(-c3ccccc3C(=O)O)o2)sc2c1CCCC2 do in these assays?
CAL PDZ FP-1: 1.0; Dyrk1A ADPGlo: 9.3; CAL PDZ FP-2: -2.4; Rtt109 HAT inh: 1.7

What do the screens show for `COc1cc(/C=N/NC(=O)c2ccccc2O)ccc1OC(=O)CC1SC(=O)NC1=O` (stereo not drawn)?
CAL PDZ FP-1: -0.6; Dyrk1A ADPGlo: 12.8; ALR H2O2 inh: 88.1*

How did Cc1ccc(S(=O)(=O)Oc2ccc(/C=C3\C(=N)N4N=C(S(C)(=O)=O)SC4=NC3=O)cc2)cc1 do in these assays?
CAL PDZ FP-1: -1.0; Dyrk1A ADPGlo: 7.5; ALR H2O2 inh: 91.7*; Rtt109 HAT inh: 15.6

Results for CC(C)c1ccc(CN2C(=O)c3ccccc3S2(=O)=O)cc1 ?
CAL PDZ FP-1: -0.6; CAL PDZ FP-2: -1.4; ALR H2O2 inh: -1.7; Rtt109 HAT inh: 2.7

How did COc1ccc(N2CCN(CCNC(=O)CCNS(=O)(=O)c3cccs3)CC2)cc1 do in these assays?
CAL PDZ FP-1: 0.4; Dyrk1A ADPGlo: -4.0; CAL PDZ FP-2: -3.1; ALR H2O2 inh: 93.0*; Rtt109 HAT inh: -8.5

How did Cc1ccc(S(=O)(=O)c2nc(Nc3ccccc3C#N)sc2Cl)cc1 do in these assays?
CAL PDZ FP-1: -1.3; Dyrk1A ADPGlo: -1.9; CAL PDZ FP-2: 0.4; ALR H2O2 inh: -3.9; Rtt109 HAT inh: 1.9

Results for COc1cc(S(=O)(=O)N(Cc2cccnc2)Cc2cccc(OC)c2OC)ccc1-n1cnnn1 ?
CAL PDZ FP-1: -2.3; Dyrk1A ADPGlo: -2.1; CAL PDZ FP-2: 2.6; Rtt109 HAT inh: 4.4

How did Cc1ccc(-c2nc(N=Nc3ccc(O)cc3)n[nH]2)cc1 do in these assays?
CAL PDZ FP-1: -1.3; CAL PDZ FP-2: 15.7; ALR H2O2 inh: 57.7; Rtt109 HAT inh: -3.4

How did CCOC(=O)C1CCCN(C2=NC(=O)/C(=C/c3ccc(OC)cc3)S2)C1 (stereo not drawn) do in these assays?
CAL PDZ FP-1: -2.4; Dyrk1A ADPGlo: 16.5; CAL PDZ FP-2: -1.2; ALR H2O2 inh: -1.6; Rtt109 HAT inh: -5.7

What do the screens show for `Oc1ccc(/C=N/n2c(COc3ccccc3)n[nH]c2=S)cc1O`?
CAL PDZ FP-1: -4.2; Dyrk1A ADPGlo: 13.8; CAL PDZ FP-2: -6.5; ALR H2O2 inh: 99.6*; Rtt109 HAT inh: -3.6

How did Cc1cc(N)ccc1N1CCCC1 do in these assays?
CAL PDZ FP-1: 3.3; Dyrk1A ADPGlo: -3.6; CAL PDZ FP-2: 0.5; ALR H2O2 inh: 98.4*; Rtt109 HAT inh: 1.5

How did Cc1ccc(S(=O)(=O)Oc2ccc(/C=C3/C(=N)N4C(=NC3=O)SN=C4S(C)(=O)=O)cc2)cc1 do in these assays?
CAL PDZ FP-1: -2.9; Dyrk1A ADPGlo: 0.4; CAL PDZ FP-2: -2.3; ALR H2O2 inh: 98.3*; Rtt109 HAT inh: inconclusive

Bioassay records from PubChem BioAssay.
